This is an account of results in paper PMC10840089 (RSC Advances, 2024).

Entries after “also recorded” stand apart in the source; their conditions may differ.

In general, IC50 refers to the concentration that gives 50% inhibition. High values mean a need for much substance, low ones inhibition by little substance. Broadly, the Ki is the dissociation constant of the complex between target and ligand, obtained from inhibition or displacement. A higher Ki goes with a looser hold on the target.

For experiment [1], the target named is T1, α-amylase from porcine pancreas (Sus scrofa, UniProt P00690).
T1 sequence (P00690 16-511): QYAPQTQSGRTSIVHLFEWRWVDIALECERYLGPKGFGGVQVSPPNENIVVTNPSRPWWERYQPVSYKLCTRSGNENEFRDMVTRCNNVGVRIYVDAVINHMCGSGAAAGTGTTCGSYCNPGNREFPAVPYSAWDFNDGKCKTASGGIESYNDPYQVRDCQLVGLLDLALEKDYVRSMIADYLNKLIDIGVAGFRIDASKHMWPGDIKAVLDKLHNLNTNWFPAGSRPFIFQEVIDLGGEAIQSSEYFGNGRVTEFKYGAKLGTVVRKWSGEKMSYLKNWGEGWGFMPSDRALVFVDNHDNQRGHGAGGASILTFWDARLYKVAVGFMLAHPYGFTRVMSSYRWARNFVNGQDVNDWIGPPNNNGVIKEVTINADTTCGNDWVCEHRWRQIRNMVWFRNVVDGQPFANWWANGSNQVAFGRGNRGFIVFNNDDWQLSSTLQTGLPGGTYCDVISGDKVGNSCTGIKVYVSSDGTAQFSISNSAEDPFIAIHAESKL
Nature of the experiment: α-amylase inhibition assay. It is filed as biochemical.

Experiment [2] has as its target T1, α-amylase from porcine pancreas. Description: α-amylase inhibition kinetics. It is filed as biochemical. The conditions noted are these: for type (mechanism) of α-amylase inhibition: Lineweaver–Burk plot, starch 0.5 to 2.5%. The essentials:
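Porcine pancreatic enzyme (1151 U mg−1 protein) diluted in 0.2 mol L−1 phosphate buffer, pH 6, preincubated with test compound (6.25–50 μM) 5 min at 25 °C. Soluble starch (0.5–2.5%) then added, 10 min at 25 °C. Reducing sugar measured with DNS (boiling water, 15 min) at 540 nm against a glucose standard curve. Inhibition type taken from Lineweaver–Burk plots, Vmax and KM by graph fitting.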

`C=C1CC[C@@H]2C(C)(C)C(=O)CC[C@@]2(C)[C@@H]1COc1ccc2ccc(=O)oc2c1` [Compound 2, 7-(((1R,4aS,8aR)-5,5,8a-trimethyl-2-methylene-6-oxodecahydronaphthalen-1-yl)methoxy)-2H-chromen-2-one] came in with a half-maximal inhibitory concentration (IC50) in experiment [1] of 25 ± 0.99 µM.

Compound `C=C1CC[C@@H]2C(C)(C)C(=O)/C(=C/c3ccccc3)C[C@@]2(C)[C@@H]1COc1ccc2ccc(=O)oc2c1` [Compound 3a, 7-(((1R,4aS,8aR)-7-((E)-benzylidene)-5,5,8a-trimethyl-2-methylene-6-oxodecahydronaphthalen-1-yl)methoxy)-2H-chromen-2-one] returned a 50% inhibitory concentration (IC50) in experiment [1] of 29 ± 0.65 µM.

`C=C1CC[C@@H]2C(C)(C)C(=O)/C(=C/c3ccc4ccccc4c3)C[C@@]2(C)[C@@H]1COc1ccc2ccc(=O)oc2c1` [Compound 3b, 7-(((1R,4aS,8aR,E)-5,5,8a-trimethyl-2-methylene-7-(naphthalen-2-ylmethylene)-6-oxodecahydronaphthalen-1-yl)methoxy)-2H-chromen-2-one] yielded a 50% inhibitory concentration (IC50) in experiment [1] of 14.4 ± 0.3 µM.

On to `C=C1CC[C@@H]2C(C)(C)C(=O)/C(=C/c3ccc(F)cc3)C[C@@]2(C)[C@@H]1COc1ccc2ccc(=O)oc2c1` [Compound 3c, 7-(((1R,4aS,8aR)-7-((E)-4-fluorobenzylidene)-5,5,8a-trimethyl-2-methylene-6-oxodecahydronaphthalen-1-yl)methoxy)-2H-chromen-2-one], for which inhibition in experiment [1] was half-maximal at 13.2 ± 0.73 µM (IC50).

On to `C=C1CC[C@@H]2C(C)(C)C(=O)/C(=C/c3ccc(Cl)cc3)C[C@@]2(C)[C@@H]1COc1ccc2ccc(=O)oc2c1` [Compound 3d, 7-(((1R,4aS,8aR)-7-((E)-4-chlorobenzylidene)-5,5,8a-trimethyl-2-methylene-6-oxodecahydronaphthalen-1-yl)methoxy)-2H-chromen-2-one], for which 17.2 ± 0.5 µM corresponded to half-maximal inhibition in experiment [1] (IC50).

On to `C=C1CC[C@@H]2C(C)(C)C(=O)/C(=C/c3ccc(Br)cc3)C[C@@]2(C)[C@@H]1COc1ccc2ccc(=O)oc2c1` [Compound 3e, 7-(((1R,4aS,8aR)-7-((E)-4-bromobenzylidene)-5,5,8a-trimethyl-2-methylene-6-oxodecahydronaphthalen-1-yl)methoxy)-2H-chromen-2-one], for which the IC50 in experiment [1] stood at 15.4 ± 0.29 µM.

Regarding `C=C1CC[C@@H]2C(C)(C)C(=O)/C(=C/c3ccc(C)cc3)C[C@@]2(C)[C@@H]1COc1ccc2ccc(=O)oc2c1` [Compound 3f, 7-(((1R,4aS,8aR)-5,5,8a-trimethyl-7-((E)-4-methylbenzylidene)-2-methylene-6-oxodecahydronaphthalen-1-yl)methoxy)-2H-chromen-2-one], in experiment [1], half-maximal inhibition (IC50) required 22.3 ± 0.9 µM.

For the compound `C=C1CC[C@@H]2C(C)(C)C(=O)/C(=C/c3ccc(C(C)(C)C)cc3)C[C@@]2(C)[C@@H]1COc1ccc2ccc(=O)oc2c1` [Compound 3g, 7-(((1R,4aS,8aR)-7-((E)-4-(tert-butyl)benzylidene)-5,5,8a-trimethyl-2-methylene-6-oxodecahydronaphthalen-1-yl)methoxy)-2H-chromen-2-one], the IC50 in experiment [1] was determined as 22.7 ± 0.86 µM.

Compound `C=C1CC[C@@H]2C(C)(C)C(=O)/C(=C/c3ccc(OC)cc3)C[C@@]2(C)[C@@H]1COc1ccc2ccc(=O)oc2c1` [Compound 3h, 7-(((1R,4aS,8aR)-7-((E)-4-methoxybenzylidene)-5,5,8a-trimethyl-2-methylene-6-oxodecahydronaphthalen-1-yl)methoxy)-2H-chromen-2-one] yielded a concentration for half-maximal inhibition (IC50) in experiment [1] of 13.5 ± 0.54 µM.

`C=C1CC[C@@H]2C(C)(C)C(=O)/C(=C/c3ccccc3OC)C[C@@]2(C)[C@@H]1COc1ccc2ccc(=O)oc2c1` [Compound 3i, 7-(((1R,4aS,8aR)-7-((E)-2-methoxybenzylidene)-5,5,8a-trimethyl-2-methylene-6-oxodecahydronaphthalen-1-yl)methoxy)-2H-chromen-2-one]: the IC50 in experiment [1] was found to be 14.5 ± 0.3 µM.

`C=C1CC[C@@H]2C(C)(C)C(=O)/C(=C/c3ccc(OC)c(OC)c3)C[C@@]2(C)[C@@H]1COc1ccc2ccc(=O)oc2c1` [Compound 3j, 7-(((1R,4aS,8aR)-7-((E)-3,4-dimethoxybenzylidene)-5,5,8a-trimethyl-2-methylene-6-oxodecahydronaphthalen-1-yl)methoxy)-2H-chromen-2-one] had an IC50 in experiment [1] of 13 ± 0.96 µM. Also, in experiment [2], the “type (mechanism) of α-amylase inhibition” value is “non-competitive inhibition”.

With `C=C1CC[C@@H]2C(C)(C)C(=O)/C(=C/c3cccc(OC(F)(F)C(F)F)c3)C[C@@]2(C)[C@@H]1COc1ccc2ccc(=O)oc2c1` [Compound 3k, 7-(((1R,4aS,8aR)-5,5,8a-trimethyl-2-methylene-6-oxo-7-((E)-3-(1,1,2,2-tetrafluoroethoxy)benzylidene)decahydronaphthalen-1-yl)methoxy)-2H-chromen-2-one], the half-inhibitory concentration (IC50) in experiment [1] came to 7.24 ± 0.36 µM. In experiment [2], the inhibitory constant (Ki) amounted to 1.02 µM and the “type (mechanism) of α-amylase inhibition” value is reported as “mixed competitive-non-competitive inhibitors”.

Consider `C=C1CC[C@@H]2C(C)(C)C(=O)/C(=C/c3ccc(N(C)C)cc3)C[C@@]2(C)[C@@H]1COc1ccc2ccc(=O)oc2c1` [Compound 3l, 7-(((1R,4aS,8aR)-7-((E)-4-(dimethylamino)benzylidene)-5,5,8a-trimethyl-2-methylene-6-oxodecahydronaphthalen-1-yl)methoxy)-2H-chromen-2-one], for which the IC50 in experiment [1] turned out to be 10.8 ± 0.6 µM. In addition, in experiment [2], the “type (mechanism) of α-amylase inhibition” value is on record as “mixed competitive-non-competitive inhibitors”.

Regarding `C=C1CC[C@@H]2C(C)(C)C(=O)/C(=C/c3ccc(N4CCCC4)cc3)C[C@@]2(C)[C@@H]1COc1ccc2ccc(=O)oc2c1` [Compound 3m, 7-(((1R,4aS,8aR)-5,5,8a-trimethyl-2-methylene-6-oxo-7-((E)-4-(pyrrolidin-1-yl)benzylidene)decahydronaphthalen-1-yl)methoxy)-2H-chromen-2-one], in experiment [1], inhibition was half-maximal at 8.83 ± 0.22 µM (IC50). The “type (mechanism) of α-amylase inhibition” value in experiment [2] is given as “mixed non-competitive-uncompetitive inhibitor; also recorded: mixed non-competitive-uncompetitive inhibition”.
